We go through seven molecules from paper PMC2757127 (Platelets, 2008).

What all share (format): cell-based
The target of one test is LPA5 (Homo sapiens, UniProt Q9H1C0). As to the kind of experiment: LPA-elicited Ca2+ transients in RH7777 cells transiently transfected with LPA5. As to conditions: for Effect on LPA5: heterologously expressed LPA5; for Emax: relative to LPA 18:1.
Another test has as its target LPA1 (Homo sapiens, UniProt Q92633). The test is described as follows: LPA-elicited Ca2+ transients in RH7777 cells stably expressing LPA1. The settings on record: for Effect on LPA1: heterologously expressed LPA1. Summed up: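 RH7777 cells stably expressing receptor, seeded on poly-L-lysine-coated wells at 5 × 10^4 cells/well overnight. Serum-starved 6 h in modified Krebs buffer (pH 7.4), loaded with Fura-2 AM for 35 min with 2% pluronic acid. Ca2+ recorded as the ratio of 520 nm emission at 340/380 nm excitation. Albumin arm: 15 µM BSA for 5 min before LPA. Quadruplicate.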

For a further test, the target named is T1, LPA3 (Homo sapiens, UniProt Q9UBY5).
T1 sequence (Q9UBY5 1-353): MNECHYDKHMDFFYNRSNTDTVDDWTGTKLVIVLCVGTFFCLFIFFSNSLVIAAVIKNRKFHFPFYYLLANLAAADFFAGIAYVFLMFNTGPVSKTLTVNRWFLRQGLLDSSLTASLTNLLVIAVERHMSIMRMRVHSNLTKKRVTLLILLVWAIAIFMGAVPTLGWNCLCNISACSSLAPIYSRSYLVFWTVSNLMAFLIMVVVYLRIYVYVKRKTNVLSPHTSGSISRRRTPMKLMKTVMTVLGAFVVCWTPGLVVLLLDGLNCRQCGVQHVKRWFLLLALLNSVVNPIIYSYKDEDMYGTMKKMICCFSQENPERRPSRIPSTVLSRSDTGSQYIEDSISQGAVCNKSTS
The test is described as follows: LPA-elicited Ca2+ transients in RH7777 cells stably expressing LPA3. The settings on record: for Effect on LPA3: heterologously expressed LPA3.

Another test concerns the target LPA4 (Homo sapiens, UniProt Q99677). As to the kind of experiment: LPA-elicited Ca2+ transients in CHO cells stably expressing LPA4. As to conditions: for Effect on LPA4: Table II, heterologously expressed LPA4.
A further test has as its target LPA2 (Homo sapiens, UniProt Q9HBW0). The test is described as follows: LPA-elicited Ca2+ transients in RH7777 cells stably expressing LPA2. The settings on record: for Effect on LPA2: heterologously expressed LPA2.
A further test deals with human platelets. As to the kind of experiment: Measurement of platelet cAMP. As to conditions: LPA 0.02–40 µM, 30 s–15 min; iloprost 50 nM, 1 minute. An outline of the steps:
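Human platelets from PRP pretreated with acetylsalicylic acid 1 mM and apyrase 0.3 U/mL (15 min, 37°C), washed, resuspended at 400,000/µL in HEPES buffer with glucose and apyrase (pH 7.4). Stirred suspensions were warmed 2 min at 37°C, then exposed to agonist for the set time. cAMP was measured by enzyme immunoassay. Mean ± SD, n=3 donors; Student's test, P 0.05.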

The subject of the next test is washed human platelets. As to the kind of experiment: Platelet shape change. The settings on record: read-out: Platelets EC50, Table IV, n=4, mean ± SD. Summed up:
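Washed human platelets were prepared from aspirin (1 mM)/apyrase-treated PRP and resuspended at 400,000/µL in HEPES buffer (pH 7.4) with glucose and 0.6 U/mL apyrase. Stirred at 1100 rpm and 37°C for 2 min, then given increasing agonist concentrations in methanol or FAF-BSA buffer (lipid:BSA 4:1). Shape change read as the fall in light transmission in an aggregometer. Four donors.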

[1] abbreviates: read-out: LPA5 transiently transfected RH7777 cells EC50, Table IV, mean ± SD.
Where [2] appears, read: 15µM FAF-BSA, 5 min pre-incubation.

Like-named read-outs stand apart in the source and are kept apart here.

LPA2, sequence (Q9HBW0 whole entry): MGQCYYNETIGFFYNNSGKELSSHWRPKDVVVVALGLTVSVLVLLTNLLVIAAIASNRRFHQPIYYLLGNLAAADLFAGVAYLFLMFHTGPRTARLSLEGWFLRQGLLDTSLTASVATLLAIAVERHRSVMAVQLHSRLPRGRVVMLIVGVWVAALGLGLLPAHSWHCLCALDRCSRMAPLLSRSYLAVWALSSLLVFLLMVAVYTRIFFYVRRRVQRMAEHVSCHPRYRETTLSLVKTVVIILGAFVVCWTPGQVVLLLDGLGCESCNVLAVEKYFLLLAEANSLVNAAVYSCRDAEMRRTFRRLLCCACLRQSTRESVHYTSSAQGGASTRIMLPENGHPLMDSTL
LPA1, sequence (Q92633 whole entry): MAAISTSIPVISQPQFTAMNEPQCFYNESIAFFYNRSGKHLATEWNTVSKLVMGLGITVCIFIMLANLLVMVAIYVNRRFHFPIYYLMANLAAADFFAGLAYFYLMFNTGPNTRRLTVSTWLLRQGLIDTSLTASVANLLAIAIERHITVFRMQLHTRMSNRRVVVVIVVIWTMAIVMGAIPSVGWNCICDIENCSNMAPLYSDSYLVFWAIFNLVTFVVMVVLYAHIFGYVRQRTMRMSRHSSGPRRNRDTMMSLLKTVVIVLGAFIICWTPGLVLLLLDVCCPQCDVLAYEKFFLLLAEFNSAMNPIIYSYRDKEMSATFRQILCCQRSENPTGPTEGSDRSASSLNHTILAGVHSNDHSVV
LPA5, sequence (Q9H1C0 whole entry): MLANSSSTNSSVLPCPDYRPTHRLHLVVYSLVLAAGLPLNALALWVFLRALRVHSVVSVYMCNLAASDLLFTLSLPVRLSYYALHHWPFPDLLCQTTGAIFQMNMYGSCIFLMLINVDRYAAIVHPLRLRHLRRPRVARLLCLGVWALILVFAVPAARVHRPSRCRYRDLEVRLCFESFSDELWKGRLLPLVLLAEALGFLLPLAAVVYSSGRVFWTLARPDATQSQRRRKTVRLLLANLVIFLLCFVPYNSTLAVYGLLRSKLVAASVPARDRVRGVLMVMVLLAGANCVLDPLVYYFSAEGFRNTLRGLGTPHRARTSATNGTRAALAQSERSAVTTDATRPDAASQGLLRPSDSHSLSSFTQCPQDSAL
LPA4, sequence (Q99677 whole entry): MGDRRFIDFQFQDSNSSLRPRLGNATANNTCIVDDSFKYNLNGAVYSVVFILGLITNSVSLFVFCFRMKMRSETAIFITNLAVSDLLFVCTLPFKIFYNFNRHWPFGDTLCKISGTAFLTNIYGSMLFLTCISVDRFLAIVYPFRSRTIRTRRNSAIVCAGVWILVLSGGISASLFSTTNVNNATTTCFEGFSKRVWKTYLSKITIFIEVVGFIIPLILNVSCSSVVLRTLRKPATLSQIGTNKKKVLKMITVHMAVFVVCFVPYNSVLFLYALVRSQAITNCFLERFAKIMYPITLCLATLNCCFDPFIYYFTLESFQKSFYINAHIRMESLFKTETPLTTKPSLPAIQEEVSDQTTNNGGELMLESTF

Turning to `CCCCCCCCCCCCCCCC(=O)N[C@@H](COP(=O)(O)O)C(=O)O` [NPSPA, N-palmitoyl-serine phosphoric acid], at LPA5 (Table II), the “Effect on LPA5” value is on record as “Partial agonist”. The EC50 on LPA5 (Table II, LPA5) was 0.42 µM; at LPA1 (Table II, LPA1), 0.74 µM; on LPA3 (Table II, LPA3) it was 0.73 µM; on LPA2 (Table II, LPA2), 11.9 µM. Also, the Emax at LPA5 (Table II, LPA5) was 23%; on LPA1 (Table II, LPA1, relative to LPA 18:1), 63%; at LPA3 (Table II, LPA3, relative to LPA 18:1), 81%; at LPA2 (Table II, LPA2, relative to LPA 18:1) it was 46%. Moreover, the “Effect on LPA1” value on LPA1 (Table II) was “Partial agonist”. In addition, at LPA3 (Table II), the “Effect on LPA3” value is “Partial agonist”. Also, the “Effect on LPA4” value at LPA4 is “No effect”. Moreover, the “Effect on LPA2” value on LPA2 (Table II) is reported as “Partial agonist”.

Consider `CCCCCCCCCCCCCCCC(=O)N[C@@H](Cc1ccc(OP(=O)(O)O)cc1)C(=O)O` [NPTPA, N-palmitoyl-tyrosine phosphoric acid], for which the “Effect on LPA5” value on LPA5 (Table II) is recorded as “Partial agonist”. Also, at LPA5 (Table II, LPA5), the Emax amounted to 72.0%. Besides, the “Effect on LPA1” value at LPA1 (Table II) is on record as “Antagonist”. In addition, the Ki at LPA1 (Table II, LPA1, inhibitory binding constant) was 0.53 µM; at LPA1 (read-out: Ki at LPA1, text b35) it was 0.533 µM. Moreover, the “Effect on LPA3” value on LPA3 (Table II) is given as “No effect”. In addition, the “Effect on LPA4” value on LPA4 is “No effect”. In addition, the “Effect on LPA2” value on LPA2 (Table II) is “No effect”.

For `CCCCCCCCCCCCCCCC(=O)OC[C@@H](O)COP(=O)(O)O` [acyl-LPA 16:0], in the test with human platelets, the “Change in platelet cAMP levels” value was “did not affect”.

In the case of `CCCCCCCCCCCCCCCCOC[C@@H](O)COP(=O)(O)O` [alkyl-LPA 16:0], the values for the EC50 at LPA5 (setting [1]) and with washed human platelets were 0.0041 ± 0.0021 µM and 0.0046 ± 0.00098 µM, respectively. The “Change in platelet cAMP levels” value with human platelets is “did not affect”.

In the case of `CCCCCCCCCCCCCCCCCCOC[C@@H](O)COP(=O)(O)O` [alkyl-LPA 18:0], the EC50 was determined as 0.0699 ± 0.0214 µM on LPA5 (setting [1]) and 0.0202 ± 0.0175 µM in the test with washed human platelets.

As to `CC#CCC(C)[C@H](O)/C=C/[C@@H]1[C@H]2C/C(=C/CCCC(=O)O)C[C@H]2C[C@H]1O` (stereo partly drawn) [iloprost], the “Change in platelet cAMP levels” value in the test on human platelets was “robust increase”.

Consider “fatty acid free bovine serum albumin [FAF-BSA]”, for which, in the test with LPA5 (setting [2]), the “Effect on activation of LPA5 by LPA” value is on record as “did not inhibit”. In addition, the “Effect on activation of LPA1 by LPA” value with LPA1 (setting [2]) was “did not inhibit”. Also, the “Effect on activation of LPA3 by LPA” value in the test with LPA3 (setting [2]) is “did not inhibit”. The “Inhibition of LPA4 activation” value with LPA4 (setting [2]) amounted to 40%. Besides, in the test with LPA2 (setting [2]), the “Effect on activation of LPA2 by LPA” value is “did not inhibit”.

The term EC50 denotes the concentration that produces a half-maximal response. For orientation: Emax means the greatest response seen or fitted, relative to the assay's reference. One may read the Ki as the equilibrium dissociation constant of an inhibitor or competing ligand from its target.
